# Source: ChEMBL document CHEMBL3271992, “Synthesis of 4-alkyl and 4-(beta-alkylvinyl) derivatives of primaquine as potential antimalarials” (J Med Chem, 1979)
# Calls of active or inactive are those of the source. The rule behind the calls is not given here.
# Legend:
# Leishmania donovani = test: Antileishmanial activity against Leishmania donovani infected in hamster; type: functional, organism-based
# Plasmodium berghei [1] = test: Antimalarial activity against blood schizont stage of Plasmodium berghei infected in mouse assessed as mean survival time at 40 mg/kg (reference value: 6.2 +/- 0.5 days); type: functional
# Plasmodium berghei [2] = test: Antimalarial activity against blood schizont stage of Plasmodium berghei infected in mouse assessed as mean survival time at 160 mg/kg (reference value: 6.2 +/- 0.5 days); type: functional
# Plasmodium berghei [3] = test: Antimalarial activity against blood schizont stage of Plasmodium berghei infected in mouse assessed as mean survival time at 640 mg/kg (reference value: 6.2 +/- 0.5 days); type: functional
# Mus musculus [4] = test: Toxicity in mouse infected with Plasmodium berghei assessed as death at 640 mg/kg after 2 to 5 days; type: organism-based; design: dose 640 mg/kg; settings: in vivo
# Plasmodium berghei [5] = test: Antimalarial activity against blood schizont stage of Plasmodium berghei infected in mouse assessed as mean survival time at 20 mg/kg (reference value: 6.2 +/- 0.5 days); type: functional
# Plasmodium berghei [6] = test: Antimalarial activity against blood schizont stage of Plasmodium berghei infected in mouse assessed as mean survival time at 80 mg/kg (reference value: 6.2 +/- 0.5 days); type: functional
# Mus musculus [7] = test: Toxicity in mouse infected with Plasmodium berghei assessed as death at 320 mg/kg after 2 to 5 days; type: organism-based; design: dose 320 mg/kg; settings: in vivo
# Plasmodium cynomolgi [8] = test: Antimalarial activity against Plasmodium cynomolgi infected in rhesus monkey assessed as time duration between end of treatment and relapse at 1 mg/kg administered via stomach tube once daily for 7 days with 2.5 mg of base/kg of chloroquine1; type: functional
# Plasmodium cynomolgi [9] = test: Antimalarial activity against Plasmodium cynomolgi infected in rhesus monkey assessed as time duration between end of treatment and relapse at 0.5 mg/kg administered via stomach tube once daily for 7 days with 2.5 mg of base/kg of chloroquine1; type: functional
# Plasmodium cynomolgi [10] = test: Antimalarial activity against Plasmodium cynomolgi infected in rhesus monkey assessed as infection cure at 0.5 mg/kg administered via stomach tube once daily for 7 days with 2.5 mg of base/kg of chloroquine; type: functional, organism-based; design: dose 0.5 mg/kg
# Plasmodium cynomolgi [11] = test: Antimalarial activity against Plasmodium cynomolgi infected in rhesus monkey assessed as infection cure at 1 mg/kg administered via stomach tube once daily for 7 days with 2.5 mg of base/kg of chloroquine; type: functional, organism-based; design: dose 1 mg/kg
# [12] = test system: Plasmodium berghei yoelii; test: Antimalarial activity against sporozoite stage of Plasmodium berghei yoelii infected in mouse assessed as survival at 2.5 mg/kg, po after 30 days; type: functional, organism-based; design: dose 2.5 mg/kg
# Procedure, shortened: (§1)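 Mice infected with P. berghei yoelii (sporozoite challenge) were dosed on the day of challenge, in groups of five, either orally or subcutaneously at several dose levels. Compound was dissolved or suspended in 0.5% hydroxyethylcellulose–0.1% Tween 80. Prophylactic activity was read as survival of treated mice to 30 days, reported as cures per number treated, with toxic deaths noted.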
# [13] = test system: Plasmodium berghei yoelii; test: Antimalarial activity against sporozoite stage of Plasmodium berghei yoelii infected in mouse assessed as survival at 2.5 mg/kg, sc after 30 days; type: functional, organism-based; design: dose 2.5 mg/kg; procedure, shortened: as §1
# Plasmodium berghei [14] = test: Antimalarial activity against blood schizont stage of Plasmodium berghei infected in mouse assessed as mean survival time at 320 mg/kg (reference value: 6.2 +/- 0.5 days); type: functional
# Plasmodium cynomolgi [15] = test: Antimalarial activity against Plasmodium cynomolgi infected in rhesus monkey assessed as infection cure at 0.25 mg/kg administered via stomach tube once daily for 7 days with 2.5 mg of base/kg of chloroquine; type: functional, organism-based; design: dose 0.25 mg/kg
# Plasmodium cynomolgi [16] = test: Antimalarial activity against Plasmodium cynomolgi infected in rhesus monkey assessed as time duration between end of treatment and relapse at 0.25 mg/kg administered via stomach tube once daily for 7 days with 2.5 mg of base/kg of chloroquine1; type: functional, organism-based; design: dose 0.25 mg/kg
# [17] = test system: Plasmodium berghei yoelii; test: Antimalarial activity against sporozoite stage of Plasmodium berghei yoelii infected in mouse assessed as survival at 10 mg/kg, sc after 30 days; type: functional, organism-based; design: dose 10 mg/kg; procedure, shortened: as §1
# [18] = test system: Plasmodium berghei yoelii; test: Antimalarial activity against sporozoite stage of Plasmodium berghei yoelii infected in mouse assessed as survival at 10 mg/kg, po after 30 days; type: functional, organism-based; design: dose 10 mg/kg; procedure, shortened: as §1
# [19] = test system: Plasmodium berghei yoelii; test: Antimalarial activity against sporozoite stage of Plasmodium berghei yoelii infected in mouse assessed as survival at 160 mg/kg, sc after 30 days; type: functional, organism-based; design: dose 160 mg/kg; procedure, shortened: as §1
SMILES,Activity (Leishmania donovani),Time (Plasmodium cynomolgi [8]) [days],Time (Plasmodium cynomolgi [9]) [days],Activity (Plasmodium cynomolgi [10]),Activity (Plasmodium cynomolgi [11]),further results
COc1cc(NC(C)CCCN)c2nccc(CCC3CCCCC3)c2c1.O=C(O)/C=C/C(=O)O (stereo unspecified),inactive,,,,,MSD (Plasmodium berghei [1]): 0.3 days; MSD (Plasmodium berghei [2]): 0.3 days; MSD (Plasmodium berghei [3]): 0.5 days
COc1cc(NC(C)CCCN)c2ncccc2c1 (stereo unspecified) [PRIMAQUINE],,,,,,Activity (Mus musculus [4]): Toxic; MSD (Plasmodium berghei [1]): 5 days; MSD (Plasmodium berghei [5]): 4 days; MSD (Plasmodium berghei [6]): 9.4 days; Activity (Mus musculus [7]): Toxic
CC/C=C/c1ccnc2c(NC(C)CCCN)cc(OC)cc12.O=C(O)/C=C/C(=O)O (stereo unspecified),inactive,10,6,inactive,inactive,MSD (Plasmodium berghei [1]): 5.1 days; MSD (Plasmodium berghei [5]): 3.1 days; Activity [12]: inactive; Activity [13]: inactive; MSD (Plasmodium berghei [6]): 6.5 days; MSD (Plasmodium berghei [2]): 7.5 days; MSD (Plasmodium berghei [14]): 9.5 days; MSD (Plasmodium berghei [3]): 10.3 days
C/C=C\c1ccnc2c(NC(C)CCCN)cc(OC)cc12.O=C(O)/C=C/C(=O)O (mixture of isomers),inactive,6,6,inactive,inactive,Activity (Plasmodium cynomolgi [15]): inactive; Activity (Plasmodium cynomolgi [16]): inactive; Activity [12]: inactive
C/C=C/c1ccnc2c(NC(C)CCCN)cc(OC)cc12.O=C(O)/C=C/C(=O)O (stereo unspecified),inactive,18,8,inactive,inactive,Activity [17]: inactive
Br.COc1cc(NC(C)CCCN)c2nccc(/C=C/CC3CCCCC3)c2c1 (stereo unspecified),inactive,,,,,MSD (Plasmodium berghei [5]): 0.4 days; MSD (Plasmodium berghei [6]): 0.9 days; MSD (Plasmodium berghei [14]): -0.4 days
COc1cc(NC(C)CCCN)c2nccc(CCCC3CCCCC3)c2c1.O=C(O)/C=C/C(=O)O (stereo unspecified),inactive,8,6,inactive,inactive,MSD (Plasmodium berghei [5]): 0.3 days; MSD (Plasmodium berghei [6]): 0.4 days; MSD (Plasmodium berghei [14]): 0.9 days
CC/C(C)=C\c1ccnc2c(NC(C)CCCN)cc(OC)cc12 (stereo unspecified),inactive,,,,,
CCCCc1ccnc2c(NC(C)CCCN)cc(OC)cc12.O=C(O)/C=C/C(=O)O (stereo unspecified),inactive,22,5,inactive,inactive,Activity [12]: inactive; Activity [17]: inactive
COc1cc(NC(C)CCCN)c2nccc(CC3CCCCC3)c2c1.O=C(O)/C=C/C(=O)O (stereo unspecified),inactive,7,6,inactive,inactive,
CCCc1ccnc2c(NC(C)CCCN)cc(OC)cc12.O=C(O)/C=C/C(=O)O (stereo unspecified),inactive,23,7,inactive,inactive,
COc1cc(NC(C)CCCN)c2nccc(C=C(C)C)c2c1 (stereo unspecified),inactive,,,,,
CCC(C)Cc1ccnc2c(NC(C)CCCN)cc(OC)cc12.O=C(O)/C=C/C(=O)O (stereo unspecified),inactive,9,7,inactive,inactive,
COc1cc(NC(C)CCCN)c2nccc(/C=C/C3CCCCC3)c2c1 (stereo unspecified),inactive,,,,,Activity [18]: inactive; Activity [19]: inactive; Activity [17]: inactive
